Active and inactive are the calls of the source. The calls are words filed in the database; no cut-off is given here.
Tests used:
[1] = Cytotoxicity against human 518A2 cells after 24 hrs by MTT assay; format: functional, cell-based; conditions: 518A2, 24 h
Method in brief: (§1)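 MTT assay. Cells seeded and cultured 24 h, then exposed to compound for 24, 48 or 72 h. MTT added to a final 0.05% (HL-60, 518A2) or 0.1% (KB-V1, MCF-7) for 2 h. Formazan dissolved in 10% SDS/DMSO with 0.6% acetic acid; absorbance read at 570 nm against 630 nm background. Viability taken relative to untreated controls (100%). IC50 from concentration-response curves, mean ± SD of four independent experiments.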

[2] = Cytotoxicity against human 518A2 cells after 48 hrs by MTT assay; format: functional, cell-based; conditions: 518A2, 48 h; method in brief: as §1
[3] = Cytotoxicity against human 518A2 cells after 72 hrs by MTT assay; format: functional, cell-based; conditions: 518A2, 72 h; method in brief: as §1
HL-60 [4] = test: Cytotoxicity against human HL60 cells after 24 hrs by MTT assay; format: functional, cell-based; conditions: HL-60, 24 h; method in brief: as §1
HL-60 [5] = test: Cytotoxicity against human HL60 cells after 48 hrs by MTT assay; format: functional, cell-based; conditions: HL-60, 48 h; method in brief: as §1
HL-60 [6] = test: Cytotoxicity against human HL60 cells after 72 hrs by MTT assay; format: functional, cell-based; conditions: HL-60, 72 h; method in brief: as §1
[7] = Cytotoxicity against human vinblastine-resistant KBV1 cells after 24 hrs by MTT assay; format: functional, cell-based; conditions: KB-V1, 24 h; method in brief: as §1
[8] = Cytotoxicity against human vinblastine-resistant KBV1 cells after 48 hrs by MTT assay; format: functional, cell-based; conditions: KB-V1, 48 h; method in brief: as §1
[9] = Cytotoxicity against human vinblastine-resistant KBV1 cells after 72 hrs by MTT assay; format: functional, cell-based; conditions: KB-V1, 72 h; method in brief: as §1
MCF7 [10] = test: Cytotoxicity against human topotecan-resistant MCF7 cells after 24 hrs by MTT assay; format: functional, cell-based; conditions: MCF7, 24 h; method in brief: as §1
MCF7 [11] = test: Cytotoxicity against human topotecan-resistant MCF7 cells after 48 hrs by MTT assay; format: functional, cell-based; conditions: MCF7, 48 h; method in brief: as §1
MCF7 [12] = test: Cytotoxicity against human topotecan-resistant MCF7 cells after 72 hrs by MTT assay; format: functional, cell-based; conditions: MCF7, 72 h; method in brief: as §1
[13] = Cytotoxicity against human vinblastine-resistant KBV1 cells after 72 hrs by MTT assay in presence of 24 mM ABC transporter inhibitor verapamil hydrochloride; format: functional, cell-based; conditions: KB-V1, 72 h, in the assay text read “24 uM” for “24 mM”
Method in brief: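 MTT viability assay on P-gp-overexpressing KB-V1/Vbl cells with 24 µM verapamil hydrochloride added before the compound; 72 h exposure. Formazan read at 570/630 nm relative to untreated controls. IC50 from concentration-response curves, mean ± SD of four independent experiments.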

MCF7 [14] = test: Cytotoxicity against human topotecan-resistant MCF7 cells after 72 hrs by MTT assay in presence of […] BCRP inhibitor fumitremorgin C; format: functional, cell-based; conditions: MCF7, 72 h
Method in brief: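 MCF-7/Topo cells grown in E-MEM with 2.2 g/L NaHCO₃, 110 mg/L sodium pyruvate and 5% FCS. Cells were seeded, cultured 24 h, given fumitremorgin C, then exposed to compound for 72 h. MTT was added (final 0.1%) for 2 h, medium discarded, and formazan dissolved in 10% SDS/DMSO with 0.6% acetic acid. A570 (630 background) read versus untreated controls; IC50 from concentration-response curves; four independent experiments, mean ± SD.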

[15] = Ratio of IC50 for human vinblastine-resistant KBV1 cells in presence of […] ABC transporter inhibitor verapamil hydrochloride to IC50 for human vinblastine-resistant KBV1 cells; format: functional
Method in brief: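 MTT assay in P-gp-overexpressing KB-V1/Vbl cells grown in D-MEM with 10% FCS and antibiotics. Cells were seeded and cultured 24 h, verapamil hydrochloride was optionally added, and compound exposure ran 24, 48 or 72 h. MTT was added to 0.1% final for 2 h. After the medium was discarded, formazan was dissolved in 10% SDS/DMSO with 0.6% acetic acid and read at 570 nm (630 nm background). IC50 came from concentration-response curves, four independent experiments, and the ratio is IC50 with inhibitor over IC50 without.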

HL-60 [16] = test: Induction of apoptosis in human HL60 cells assessed as DNA ladder formation at 5 uM after 24 hrs by agarose gel electrophoresis; format: functional, cell-based
Method in brief: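 HL-60 cells incubated with 5 µM compound for 24 h, then examined for DNA ladder patterns.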

HL-60 [17] = test: Induction of apoptosis in human HL60 cells assessed as increase of caspase 3 activity at 5 uM after 1 to 24 hrs by luminometric assay; format: functional, cell-based
Method in brief: (§2)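 HL-60 and 518A2 cells treated with 5 µM compound and sampled at intervals from 1 to 24 h. Lysed in 50 mM Tris-HCl pH 7.4, 150 mM NaCl, 1% Triton X-100 with protease inhibitors for 15 min at 4 °C, spun at 800 g. Protein measured by Bradford. Caspase-3/7, -8 and -9 activities read with luminogenic peptide substrates; reported as relative luminescence.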

HL-60 [18] = test: Induction of apoptosis in human HL60 cells assessed as increase of caspase 8 activity at 5 uM after 1 to 24 hrs by luminometric assay; format: functional, cell-based; method in brief: as §2
HL-60 [19] = test: Induction of apoptosis in human HL60 cells assessed as increase of caspase 9 activity at 5 uM after 1 to 24 hrs by luminometric assay; format: functional, cell-based
Method in brief: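 HL-60 leukaemia cells were treated with test compound and sampled at intervals from 1 to 24 h. Protein was measured by Bradford. Caspase-9 (Caspase-Glo 8 for line 1) was read from a luminogenic peptide substrate as relative luminescence.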

518A2 [20] = test: Induction of apoptosis in human 518A2 cells assessed as increase of caspase 3 activity at 5 uM after 1 to 24 hrs by luminometric assay; format: functional, cell-based; method in brief: as §2
518A2 [21] = test: Induction of apoptosis in human 518A2 cells assessed as increase of caspase 8 activity at 5 uM after 1 to 24 hrs by luminometric assay; format: functional, cell-based; method in brief: as §2
518A2 [22] = test: Induction of apoptosis in human 518A2 cells assessed as increase of caspase 9 activity at 5 uM after 1 to 24 hrs by luminometric assay; format: functional, cell-based; method in brief: as §2
518A2 [23] = test: Induction of apoptosis in human 518A2 cells assessed as increase of caspase 9 activity at 5 uM after 2 hrs by luminometric assay; format: functional, cell-based; method in brief: as §2
518A2 [24] = test: Induction of apoptosis in human 518A2 cells assessed as increase of ratio of Bax to Bcl-2 mRNA expression at 5 uM after 6 to 18 hrs by RT-PCR analysis; format: functional, cell-based
Method in brief: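 518A2 cells exposed to 5 µM compound for 6 h or 18 h. bax and bcl-2 mRNA quantified by real-time PCR, normalised to GAPDH, and expressed as the bax/bcl-2 ratio.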

518A2 [25] = test: Induction of apoptosis in human 518A2 cells assessed as appearance of intact mitochondria in cytosol at 5 uM after 6 hrs using JC1 dye relative to control; format: functional
Method in brief: (§3)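 Mitochondrial membrane potential measured with JC-1. Cells exposed to 5 µM compound for 6 or 18 h, pelleted at 400 g, stained with 0.2× JC-1 at 37 °C for 15 min (HL-60) or 35 min (518A2), washed and resuspended in PBS. Red fluorescence (ex 585/em 590 nm) and green (ex 510/em 527 nm) read; red/green ratio relative to untreated controls (100%). Mean ± SD, four independent experiments.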

518A2 [26] = test: Induction of apoptosis in human 518A2 cells assessed as appearance of intact mitochondria in cytosol at 5 uM after 18 hrs using JC1 dye relative to control; format: functional; method in brief: as §3
HL-60 [27] = test: Induction of apoptosis in human HL60 cells assessed as appearance of intact mitochondria in cytosol at 5 uM after 6 hrs using JC1 dye relative to control; format: functional; method in brief: as §3
HL-60 [28] = test: Induction of apoptosis in human HL60 cells assessed as appearance of intact mitochondria in cytosol at 5 uM after 18 hrs using JC1 dye relative to control; format: functional; method in brief: as §3
[29] = Cytotoxicity against human 518A2 cells assessed as increase in ROS production at 5 uM after 24 hrs by NBT reduction assay relative to control; format: functional
Method in brief: (§4)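 NBT assay. HL-60 cells (0.5×10⁶/mL) or trypsinised 518A2 cells (5×10⁴/mL) pre-incubated 24 h at 37 °C, then given compound at a final 5 µM for 24 or 72 h. Medium removed; cells incubated with 0.1% NBT for 1 h (HL-60) or 4 h (518A2). Diformazan dissolved in 2 M KOH/DMSO; A630 read against 405 nm. Given as % of untreated controls; double quadruplicates.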

[30] = Cytotoxicity against human 518A2 cells assessed as increase in ROS production at 5 uM after 72 hrs by NBT reduction assay relative to control; format: functional; method in brief: as §4
HL-60 [31] = test: Cytotoxicity against human HL60 cells assessed as increase in ROS production at 5 uM after 24 hrs by NBT reduction assay relative to control; format: functional; method in brief: as §4
HL-60 [32] = test: Cytotoxicity against human HL60 cells assessed as increase in ROS production at 5 uM after 72 hrs by NBT reduction assay relative to control; format: functional; method in brief: as §4

CCCCCCCCCCCCCCCCC(=O)N/N=C(\CO)[C@]1(O)Cc2c(O)c3c(c(O)c2[C@@H](O[C@H]2C[C@H](N)[C@H](O)[C@H](C)O2)C1)C(=O)c1c(OC)cccc1C3=O.Cl [DOXORUBICIN HEPTADECANOYL HYDRAZONE]
IC50 [1]: 760 nM
IC50 [2]: 350 nM
IC50 [3]: 110 nM
IC50 (HL-60 [4]): 1400 nM
IC50 (HL-60 [5]): 860 nM
IC50 (HL-60 [6]): 280 nM
IC50 [7]: 42900 nM
IC50 [8]: 10700 nM
IC50 [9]: 5100 nM
IC50 (MCF7 [10]): 5900 nM
IC50 (MCF7 [11]): 3200 nM
IC50 (MCF7 [12]): 3000 nM
IC50 [13]: 3700 nM
IC50 (MCF7 [14]): 170 nM
Ratio IC50 [15]: 0.74
Activity (HL-60 [16]): Active
Activity (HL-60 [17]): Active
Activity (HL-60 [18]): Active
Activity (HL-60 [19]): Active
Activity (518A2 [20]): Active
Activity (518A2 [21]): Active
Activity (518A2 [22]): Active
Activity (518A2 [23]): Active
Activity (518A2 [24]): Active
Activity (518A2 [25]): 113%
Activity (518A2 [26]): 80%
Activity (HL-60 [27]): 94%
Activity (HL-60 [28]): 59%
Activity [29]: 6.6%
Activity [30]: 71.2%
Activity (HL-60 [31]): 2.8%
Activity (HL-60 [32]): 3.4%

— ChEMBL document CHEMBL1157852, “Modulation of doxorubicin activity in cancer cells by conjugation with fatty acyl and terpenyl hydrazones” (Eur J Med Chem, 2010)
